Measured values published in ChEMBL document CHEMBL4765374, “8-Alkynyl-3-nitroimidazopyridines display potent antitrypanosomal activity against both T. b. brucei and cruzi” (Eur J Med Chem, 2020).
Converted amounts (≈) assume the structure as drawn.

What was measured:
Leishmania donovani [1] = experiment: Antileishmanial activity against Leishmania donovani BOB (MHOM/SD/62/1S-CL2D) promastigotes overexpressing NTR1 incubated for 72 hrs by resazurin dye based assay; type: functional, organism-based
Procedure, shortened: (§1)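 Clonal L. donovani LdBOB promastigotes grown at 26 °C in modified M199; NTR1- and NTR2-overexpressing lines maintained with nourseothricin (100 µg/mL). Triplicate 10 mL cultures seeded at 5×10^4 parasites/mL with drug for 72 h; 200 µL aliquots then given 50 µM resazurin, fluorescence (ex 528/em 590 nm) after 4 h more. EC50 from slope-factor equation; experiments repeated at least twice, mean plus standard deviation.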

Leishmania donovani [2] = experiment: Antileishmanial activity against Leishmania donovani MHOM/IN/00/DEVI promastigotes assessed as inhibition of metabolic activity measured after 72 hrs by MTT assay; type: functional, organism-based
Procedure, shortened: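 L. donovani MHOM/IN/00/DEVI promastigotes grown in Schneider's medium with 20% FCS at 27 °C. Log-phase parasites at 10⁶/mL were exposed in duplicate to serial compound concentrations in DMSO (final <0.5%) for 72 h at 27 °C. MTT was added for 4 h and absorbance read at 570 nm. EC50 from non-linear regression, mean of at least three independent experiments.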

[3] = AUC (0 to infinity) in Swiss albino mouse at 100 mg/kg, po; type: ADME, organism-based; set-up: time infinity, route oral, dose 100 mg/kg; settings: in vivo
Procedure, shortened: (§2)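 Female Swiss mice, 8 weeks, 30-32 g, given a single oral gavage at 100 mg/kg as a suspension in 5% Tween 80/95% carboxymethylcellulose 0.5% in water. Blood (100 µL) was extracted with ACN containing ornidazole as internal standard plus QuEChERS salts, then quantified by positive-ESI LC-MS/MS on a C8 column against whole-blood calibration standards (5 to 1,000 ng/mL).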

[4] = Cmax in Swiss albino mouse at 100 mg/kg, po; type: ADME, organism-based; set-up: route oral, dose 100 mg/kg; settings: in vivo; procedure, shortened: as §2
[5] = Selectivity index, ratio of CC50 for human HepG2 cells to EC50 for Trypanosoma brucei brucei AnTat 1.9; type: toxicity; settings: read-out: Selectivity Index
[6] = tested on: Trypanosoma brucei brucei; experiment: Antitrypanosomal activity against bloodstream form of Trypanosoma brucei brucei S427 trypomastigotes overexpressing NTR incubated for 72 hrs; type: functional, organism-based; settings: S427, 72 h
Procedure, shortened: (§3)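 Bloodstream-form T. brucei 'single marker' S427 cultured at 37 °C in HMI9-T with 2.5 µg/mL G418. The NTR1-overexpressing line was kept with 2.5 µg/mL phleomycin and induced with 1 µg/mL tetracycline 48 h before testing. Triplicate cultures seeded at 1×10^5 cells/mL with inhibitor. Cell densities counted after 72 h. EC50 from slope-factor equation.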

Leishmania donovani [7] = experiment: Antileishmanial activity against Leishmania donovani BOB (MHOM/SD/62/1S-CL2D) promastigotes overexpressing NTR2 incubated for 72 hrs by resazurin dye based assay; type: functional, organism-based; procedure, shortened: as §1
[8] = tested on: Trypanosoma brucei brucei; experiment: Antitrypanosomal activity against bloodstream form of wild type Trypanosoma brucei brucei S427 trypomastigotes incubated for 72 hrs; type: functional, organism-based; settings: S427, 72 h; procedure, shortened: as §3
[9] = Microsomal stability in CD-1 mouse liver microsomes assessed as half life measured after 40 mins in presence of NADPH by LC-MS/MS analysis; type: ADME, Microsome
Procedure, shortened: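 Female CD-1 mouse microsomes incubated in duplicate at 37 °C in 50 mM phosphate buffer, pH 7.4, with MgCl₂, NADP, glucose-6-phosphate and G6P dehydrogenase. […] Propranolol as reference.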

[10] = Solubility of the compound in aqueous medium at highest dose; type: physicochemical; settings: buffer
HepG2 = experiment: Genotoxicity in human HepG2 cells assessed as induction of DNA damage at 20 to 30 uM incubated for 2 to 72 hrs by alkaline comet assay; type: toxicity, cell-based; settings: hepg2, 30 µM, dose lower 20 µM, time lower 2 hrs, dose upper 30 µM, time upper 72 hrs
Procedure, shortened: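 HepG2 cells exposed for 2 or 72 h at 20 or 30 µM, then trypsinized and embedded in 0.7% low-melting agarose. Lysis 18 h at 4 °C, pH 10; alkaline electrophoresis (pH >13) for 24 min at 0.8 V/cm. Gels stained with SYBR Gold and imaged. % tail DNA is the median of 50 cells per deposit, three deposits per sample.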

[11] = Clearance in Swiss albino mouse at 100 mg/kg, po; type: ADME, organism-based; settings: in vivo; procedure, shortened: as §2
Albumin = Albumin (Homo sapiens, UniProt P02768); experiment: Protein binding to human albumin by LC-MS analysis; type: ADME; settings: read-out: PB (converted)
Procedure, shortened: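 Plasma spiked with compound was dialysed at 37 °C in triplicate against phosphate buffer pH 7.2 for 4 h at 300 rpm. Both compartments were sampled and quantified by LC-MS using propranolol as internal standard. Unbound fraction taken from the plasma and buffer peak ratios; recovery checked with a non-incubated spiked plasma.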

[12] = Cytotoxicity against human HepG2 cells assessed as reduction in cell viability after 72 hrs by MTT assay; type: cell-based
[13] = Tmax in Swiss albino mouse at 100 mg/kg, po; type: ADME, organism-based; settings: in vivo; procedure, shortened: as §2
[14] = tested on: Trypanosoma brucei brucei; experiment: […] activity against Trypanosoma brucei brucei AnTat 1.9 measured after 74 hrs by Alamar blue assay; type: functional, organism-based; settings: AnTat 1.9, 74 h
Procedure, shortened: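 Bloodstream T. b. brucei AnTat 1.9 grown at 37 °C, 5% CO₂ in MEM with Earle's salts plus mercaptoethanol, L-cysteine, bathocuproine sulfate and 20% heat-inactivated horse serum. Seeded at 2000 parasites/100 µL and exposed in duplicate to compounds in DMSO for 69 h. Alamar Blue then added for 5 h, fluorescence read at ex 530/em 590 nm. EC50 by nonlinear regression from three independent experiments.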

[15] = Thermodynamic solubility of the compound in phosphate buffer at pH 7.4 by shake flask method; type: physicochemical; settings: read-out: Therm_solubility
Procedure, shortened: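 Miniaturized shake-flask method: a 20 mM DMSO stock was diluted into phosphate buffer pH 7.4 (n=3), sonicated and shaken for 24 h at room temperature, then centrifuged. Supernatant was mixed 1:1 with acetonitrile and quantified by UV spectrophotometry at the compound's λmax against a calibration curve.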

[16] = Half life in Swiss albino mouse plasma at 100 mg/kg, po; type: ADME, organism-based; procedure, shortened: as §2
THP-1 = experiment: Cytotoxicity against human THP-1 cells assessed as reduction in cell viability after 72 hrs by MTT assay; type: functional
Procedure, shortened: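 THP-1 cells at 5×10⁴ cells/mL in complete RPMI were exposed in duplicate to compounds in DMSO (final <0.5%) for 72 h at 37 °C. MTT at 0.5 mg/mL for 2 h, formazan dissolved in DMSO, absorbance read at 570 nm with 630 nm reference. CC50 from the dose-response curve, mean of three independent experiments.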

[17] = Genotoxicity in Salmonella typhimurium at 0.25 mM incubated for 48 hrs by Ames test; type: toxicity; settings: salmonella enterica subsp. enterica serovar typhimurium, 250 µM
Procedure, shortened: (§4)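 Liquid pre-incubation Ames test using S. typhimurium TA97a, TA98, TA100 and TA102 grown overnight in nutrient broth. Cultures were incubated with compound (5-50 mM DMSO stock) and 4% S9 mix for 1 h at 37 °C, then plated in top agar on minimal agar for 48 h at 37 °C in the dark, in duplicate. Positive result: a two-fold rise in revertants over the spontaneous count. Benzo[a]pyrene with S9 as positive control.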

[18] = Genotoxicity in Salmonella typhimurium at 2.5 mM incubated for 48 hrs by Ames test; type: toxicity; settings: salmonella enterica subsp. enterica serovar typhimurium, 2500 µM; procedure, shortened: as §4
Trypanosoma cruzi = experiment: Antitrypanosomal activity against Trypanosoma cruzi trypomastigotes infected in African green monkey Vero cells incubated for 120 hrs measured on day 6 cells followed by trypomastigotes release by haemocytometer-based light microscopy; type: functional, organism-based
Procedure, shortened: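 Vero cells, grown 2 days, were infected with T. cruzi CL Brener trypomastigotes at 3:1 parasites to host cells. After 24 h, free parasites were washed off and compounds added (0.1 to 25 µM, 2 to 4-fold dilutions) for 120 h at 37 °C. Trypomastigotes released into the medium by day 6 were pelleted and counted by haemocytometer. EC50 by non-linear regression; two independent experiments, each in triplicate.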

Leishmania donovani [19] = experiment: Antileishmanial activity against wild type Leishmania donovani BOB (MHOM/SD/62/1S-CL2D) promastigotes incubated for 72 hrs by resazurin dye based assay; type: functional, organism-based; procedure, shortened: as §1
[20] = Effective permeability of the compound at pH 7.4 incubated for 4 hrs by PAMPA-BBB assay; type: ADME; settings: read-out: permeability
Procedure, shortened: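 Compound diluted from a 20 mM DMSO stock to 100 µM in Prisma HT buffer pH 7.4 and placed in the donor wells. Acceptor membrane coated with BBB-1 lipid, with Brain Sink Buffer in the acceptor wells. Plates incubated 4 h at room temperature without stirring, then read by UV-visible spectra to give Pe. Corticosterone and theophylline served as high and low permeability standards; n=6.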

[21] = Selectivity index, ratio of CC50 for cytotoxicity against human HepG2 cells to EC50 for antileishmanial activity against Leishmania donovani MHOM/IN/00/DEVI promastigotes; type: toxicity, cell-based; settings: read-out: Selectivity Index

Albumin, sequence (P02768 whole entry): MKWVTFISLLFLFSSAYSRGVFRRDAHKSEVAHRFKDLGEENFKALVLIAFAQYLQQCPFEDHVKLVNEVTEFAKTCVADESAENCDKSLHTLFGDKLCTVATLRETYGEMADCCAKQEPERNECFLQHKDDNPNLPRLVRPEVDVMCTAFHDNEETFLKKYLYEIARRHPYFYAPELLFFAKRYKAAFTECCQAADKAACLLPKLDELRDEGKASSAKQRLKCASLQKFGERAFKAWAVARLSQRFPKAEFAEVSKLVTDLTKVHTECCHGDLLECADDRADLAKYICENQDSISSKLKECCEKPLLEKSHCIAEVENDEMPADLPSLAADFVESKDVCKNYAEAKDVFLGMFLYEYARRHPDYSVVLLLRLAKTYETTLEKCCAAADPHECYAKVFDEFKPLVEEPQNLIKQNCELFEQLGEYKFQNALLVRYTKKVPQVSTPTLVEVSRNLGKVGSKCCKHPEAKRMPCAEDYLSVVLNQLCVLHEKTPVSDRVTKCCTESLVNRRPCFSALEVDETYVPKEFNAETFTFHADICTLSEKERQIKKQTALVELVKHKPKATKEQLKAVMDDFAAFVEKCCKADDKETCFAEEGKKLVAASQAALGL

SMILES: O=[N+]([O-])c1c(CS(=O)(=O)c2ccccc2)nc2c(C#CCCO)cc(Cl)cn12
- EC50 (Leishmania donovani [1]): 0.5 µM
- EC50 (Leishmania donovani [2]): 7.4 µM
- AUC(0-inf) [3]: 1430 ng·h/mL
- Cmax [4]: 394 ng/mL
- selectivity ratio [5]: > 1790
- EC50 [6]: 0.0265 µM
- EC50 (Leishmania donovani [7]): 24.5 µM
- EC50 [8]: 0.124 µM
- half-life [9]: 16 min
- solubility [10]: Insoluble
- Activity (HepG2): Non-Toxic
- CL/F [11]: 0.0407 mL/min
- fraction unbound (Albumin): 0.015
- CC50 at 72 h [12]: > 125 µM
- Tmax [13]: 49.8 min
- EC50 [14]: 0.07 µM
- solubility thermodynamic [15]: 70.7 µM (≈ 29.7 µg/mL)
- half-life [16]: 601 min
- CC50 (THP-1): > 100 µM
- Activity [17]: Toxic
- Activity [18]: Toxic
- EC50 (Trypanosoma cruzi): 1.2 µM
- EC50 (Leishmania donovani [19]): 21.4 µM
- Papp at 4 h [20]: 34.6 ×10⁻⁶ cm/s
- selectivity ratio [21]: > 16.9
